“And” between values parts separate entries of the source, which are not always exact repeats. Equal entries are not always repeated. The source made the active and inactive calls. No cut-off for these calls is given here.
How the values were obtained:
Mus musculus [1] = species: Mus musculus; assay: Percent reduction of plasma glucose after 6 days of treatment (various doses).; format: functional
Mus musculus [2] = species: Mus musculus; assay: The compound was tested for percent reduction of plasma triglyceride after 6 days of treatment.; format: functional; parameters: concentration or dose not given beside the values
Mus musculus [3] = assay: Percent reduction of plasma glucose (PG) after 6 days of treatment. It is the mean of standard deviation observed in plasma glucose (PG) in db/db mice at dose of 100 mg/kg/day; format: functional; conditions: route oral
Mus musculus [4] = assay: Percent reduction of plasma glucose (PG) after 6 days of treatment. It is the mean of standard deviation observed in plasma glucose (PG) in db/db mice at dose of 30 mg/kg/day; format: functional; conditions: route oral
Mus musculus [5] = assay: Percent reduction in plasma triglyceride (TG) after 6 days of treatment. It is the mean of standard deviation observed in plasma triglyceride (TG) in db/db mice at dose of 100 mg/kg/day; format: functional; conditions: route oral
Mus musculus [6] = assay: Percent reduction in plasma triglyceride (TG) after 6 days of treatment. It is the mean of standard deviation observed in plasma triglyceride (TG) in db/db mice at dose of 30 mg/kg/day; format: functional; conditions: route oral
[7] = molecular target: T1, Peroxisome proliferator-activated receptor alpha (Homo sapiens) (UniProt Q07869); assay: The fold activation against 50 u M Peroxisome proliferator activated receptor alpha(amino acids 167-468)
T1 sequence (whole entry): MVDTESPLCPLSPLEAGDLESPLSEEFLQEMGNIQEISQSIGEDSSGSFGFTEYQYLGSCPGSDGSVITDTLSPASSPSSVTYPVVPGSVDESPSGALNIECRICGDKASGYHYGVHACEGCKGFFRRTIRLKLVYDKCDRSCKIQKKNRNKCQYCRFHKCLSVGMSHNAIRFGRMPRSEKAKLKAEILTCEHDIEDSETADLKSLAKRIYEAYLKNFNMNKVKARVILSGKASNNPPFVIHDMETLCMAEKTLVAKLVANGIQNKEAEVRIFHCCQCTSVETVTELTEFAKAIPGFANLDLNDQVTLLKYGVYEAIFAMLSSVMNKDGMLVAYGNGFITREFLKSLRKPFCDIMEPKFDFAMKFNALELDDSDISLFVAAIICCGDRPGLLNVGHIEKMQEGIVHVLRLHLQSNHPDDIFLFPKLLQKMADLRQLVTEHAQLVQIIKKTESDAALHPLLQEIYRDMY

[8] = molecular target: T2, Peroxisome proliferator-activated receptor gamma (Homo sapiens) (UniProt P37231); assay: The fold activation against 1 amino acids 174-475)
T2 sequence (whole entry): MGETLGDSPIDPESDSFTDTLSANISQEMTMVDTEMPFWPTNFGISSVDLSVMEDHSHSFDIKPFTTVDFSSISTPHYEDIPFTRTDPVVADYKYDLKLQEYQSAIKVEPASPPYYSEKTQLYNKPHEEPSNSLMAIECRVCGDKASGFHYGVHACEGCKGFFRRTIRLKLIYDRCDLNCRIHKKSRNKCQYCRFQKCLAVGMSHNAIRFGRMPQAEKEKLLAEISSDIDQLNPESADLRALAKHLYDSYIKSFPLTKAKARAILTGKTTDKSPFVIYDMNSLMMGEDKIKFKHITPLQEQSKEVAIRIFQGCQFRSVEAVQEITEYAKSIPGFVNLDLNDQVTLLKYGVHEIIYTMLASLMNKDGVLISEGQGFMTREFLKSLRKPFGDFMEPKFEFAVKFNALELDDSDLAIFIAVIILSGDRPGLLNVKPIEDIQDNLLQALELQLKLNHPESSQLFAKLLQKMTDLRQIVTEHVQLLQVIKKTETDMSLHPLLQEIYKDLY

[9] = molecular target: T1, Peroxisome proliferator-activated receptor alpha (Homo sapiens); assay: Compound was tested for fold transactivation of human Peroxisome proliferator activated receptor alpha at 50 uM
Mus musculus [10] = assay: Percent reduction in plasma triglyceride (TG) after 6 days of treatment. It is the mean of standard deviation observed in plasma triglyceride (TG) in db/db mice at dose of 100 mg/kg/day; NA = Not Active; format: functional
[11] = Pharmacokinetic Parameter, half life period measured in Female Wistar Rats at 100 mg/kg by po administration; format: ADME, organism-based; parameters: dose 100 mg/kg, route oral; conditions: rat, in vivo
[12] = Pharmacokinetic Parameter, Tmax is the time at which maximum concentration (Cmax) is reached in Female Wistar Rats at 100 mg/kg by po administration; format: ADME, organism-based; parameters: dose 100 mg/kg, route oral; conditions: rat, in vivo
[13] = Pharmacokinetic Parameter, AUC (0-infinity) is the area under the plasma concentration versus time curve extrapolated to infinity in Female Wistar Rats at 100 mg/kg by po administration; format: ADME, organism-based; parameters: time infinity, dose 100 mg/kg, route oral; conditions: rat, read-out: AUC 0-infinity
[14] = Pharmacokinetic Parameter, AUC (0-t) is the area under the plasma concentration versus time curve in Female Wistar Rats at 100 mg/kg by po administration; format: ADME, organism-based; parameters: dose 100 mg/kg, route oral; conditions: rat
[15] = Pharmacokinetic Parameter, Cmax is observed maximum plasma concentration in Female Wistar Rats at 100 mg/kg by po administration; format: ADME, organism-based; parameters: dose 100 mg/kg, route oral; conditions: rat
Rattus norvegicus [16] = species: Rattus norvegicus; assay: The AUC(0-infinity) values in female wistar rats.; format: ADME, organism-based; parameters: time infinity; conditions: in vivo
Rattus norvegicus [17] = species: Rattus norvegicus; assay: The AUC(0-t)values in female wistar rats.; format: ADME, organism-based; conditions: in vivo
[18] = Pharmacokinetic Parameter, Kel is elimination rate constant in Female Wistar Rats at 100 mg/kg by po administration; format: ADME, organism-based; parameters: dose 100 mg/kg, route oral; conditions: rat, in vivo
[19] = The Kel values in female wistar rats.; format: ADME, organism-based; conditions: rat, in vivo
[20] = The Cmax values in female wistar rats.; format: ADME, organism-based; conditions: rat, in vivo
[21] = The half life period in female wistar rats.; format: ADME, organism-based; conditions: rat, in vivo
Summary of the method: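 Female Wistar rats (200–225 g), fasted 12 h overnight with water, fed 3 h post-dose; single 100 mg/kg oral dose as 0.5% CMC suspension. Retro-orbital blood sampled at multiple times; 0.2 mL plasma extracted, analysed by reverse-phase C18 HPLC with internal standard. Parameters by noncompartmental analysis; mean ± SD, n = 4.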

[22] = The Tmax values in female wistar rats.; format: ADME, organism-based; conditions: rat, in vivo
Mus musculus [23] = species: Mus musculus; assay: The compound was tested for percent reduction of plasma triglyceride after 6 days of treatment; Not Active; format: functional, organism-based
Mus musculus [24] = assay: Percent reduction of plasma glucose (PG) after 6 days of treatment. It is the mean of standard deviation observed in plasma glucose (PG) in db/db mice at dose of 200 mg/kg/day; format: functional; conditions: route oral
Mus musculus [25] = assay: Percent reduction of plasma glucose (PG) after 6 days of treatment. It is the mean of standard deviation observed in plasma glucose (PG) in db/db mice at dose of 30 mg/kg/day; NA = Not Active; format: functional, organism-based
Mus musculus [26] = assay: Percent reduction in plasma triglyceride (TG) after 6 days of treatment. It is the mean of standard deviation observed in plasma triglyceride (TG) in db/db mice at dose of 200 mg/kg/day; format: functional; conditions: route oral
Mus musculus [27] = assay: Percent reduction in plasma triglyceride (TG) after 6 days of treatment. It is the mean of standard deviation observed in plasma triglyceride (TG) in db/db mice at dose of 30 mg/kg/day; NA = Not Active; format: functional, organism-based

Fold activation [7] | Fold activation [8] | Transactivation [9] | SMILES | Reduction (Mus musculus [1]) | Reduction (Mus musculus [2]) | PG (Mus musculus [3]) | PG (Mus musculus [4]) | TG (Mus musculus [6]) | also measured
 |  |  | Cc1c(C)c2c(c(C)c1OCc1ccccc1)C(CN1CCC[C@H]1COc1ccc(CC3SC(=O)NC3=O)cc1)C(C)(C)O2 (some centres not stated) [listing 1 of 2 here] | 48% and 37% | 31% and 22% | 48% | 37% | 22% | TG (Mus musculus [5]): 31%
0.33 | 0.17 | 0.33 fold | Cc1c(C)c2c(c(C)c1OCc1ccccc1)C(CN1CCC[C@H]1COc1ccc(CC3SC(=O)NC3=O)cc1)C(C)(C)O2 (some centres not stated) [listing 2 of 2 here] |  |  |  |  |  | 
0.46 | 1.21 | 0.46 fold | Cc1c(C)c2c(c(C)c1O)C(CN1CCC[C@H]1COc1ccc(CC3SC(=O)NC3=O)cc1)C(C)(C)O2 (some centres not stated) | 37% and 28% | 33% and 29% | 37% | 28% | 29% | TG (Mus musculus [5]): 33%
 |  |  | Cc1c(C)c2c(c(C)c1O)C(COc1ccc(CC3SC(=O)NC3=O)cc1)C(C)(C)O2 (configuration not stated) | 12% | 31% |  |  |  | 
 |  |  | Cc1c(C)c2c(c(C)c1O)C(CN(C)CCOc1ccc(/C=C3\SC(=O)NC3=O)cc1)C(C)(C)O2 (configuration not stated) | 28% | 76% | 28% |  |  | TG (Mus musculus [10]; route oral): 76%
 |  |  | Cc1c(C)c2c(c(C)c1OCc1ccccc1)C(CN1CCC[C@H]1COc1ccc(CC3SC(=O)NC3=O)cc1)C(C)(C)O2.O=C(O)/C=C\C(=O)O (some centres not stated) |  |  |  | 24% | 64% | 
0.43 | 1.03 | 0.43 fold | Cc1c(C)c2c(c(C)c1OCc1ccccc1)C(CN1CCC[C@H]1COc1ccc(/C=C3\SC(=O)NC3=O)cc1)C(C)(C)O2 (some centres not stated) [listing 1 of 2 here] |  |  |  |  |  | 
 |  |  | Cc1c(C)c2c(c(C)c1OCc1ccccc1)C(CN1CCC[C@H]1COc1ccc(/C=C3\SC(=O)NC3=O)cc1)C(C)(C)O2 (some centres not stated) [listing 2 of 2 here] | 66% and 40% | 52% and 38% | 66% | 40% | 38% | half-life [11]: 13.1 h; Tmax [12]: 3.5 h; AUC(0-inf) [13]: 23.6 µg·h/mL; AUC(0-t) [14]: 15.5 µg·h/mL; Cmax [15]: 1.25 µg/mL; AUC (Rattus norvegicus [16]): 23.6 µg·h/mL; AUC (Rattus norvegicus [17]): 15.5 µg·h/mL; k el [18]: 1.39e-05 s⁻¹; k el [19]: 1.39e-05 s⁻¹; Cmax [20]: 1.25 µg/mL; half-life [21]: 13.1 h; Tmax [22]: 3.5 h; TG (Mus musculus [5]): 52%
 |  |  | Cc1oc2c(C)c(C)c(O)c(C)c2c1CN1CCC[C@@H](Oc2ccc(/C=C3\SC(=O)NC3=O)cc2)C1 | 22% |  | 22% |  |  | Reduction (Mus musculus [23]): inactive; TG (Mus musculus [10]): inactive
0.28 | 0.84 | 0.28 fold | Cc1c(C)c2c(c(C)c1O)C(CN1CCC[C@H]1COc1ccc(/C=C3\SC(=O)NC3=O)cc1)C(C)(C)O2 (some centres not stated) | 19% |  | 19% |  |  | Reduction (Mus musculus [23]): inactive; TG (Mus musculus [10]): inactive
 |  | 1.12 fold | Cc1c(C)c2c(c(C)c1O)CCC(C)(COc1ccc(CC3SC(=O)NC3=O)cc1)O2 (configuration not stated) [TROGLITAZONE] | 26% | 50% |  |  |  | half-life [11]: 4.01 h; Tmax [12]: 2.25 h; AUC(0-inf) [13]: 27.4 µg·h/mL; AUC(0-t) [14]: 25.9 µg·h/mL; Cmax [15]: 5.47 µg/mL; AUC (Rattus norvegicus [16]): 27.4 µg·h/mL; AUC (Rattus norvegicus [17]): 25.9 µg·h/mL; k el [18]: 5.56e-05 s⁻¹; k el [19]: 5.56e-05 s⁻¹; Cmax [20]: 5.47 µg/mL; half-life [21]: 4.01 h; Tmax [22]: 2.25 h; PG (Mus musculus [24]): 26%; PG (Mus musculus [25]): inactive; TG (Mus musculus [26]): 50%; TG (Mus musculus [27]): inactive
